Source: ChEMBL document CHEMBL1137637, “Quinuclidine derivatives as potential antiparasitics” (Antimicrob Agents Chemother, 2007)
In brackets after ≈: the same amount, converted by molar mass.

Assays:
[1] = biological target: T1, Squalene synthase (Homo sapiens, UniProt P37268); assay: Inhibition of human recombinant squalene synthase expressed in Escherichia coli BL21(DE3 pLysS) up to 1 uM by liquid scintillation counter
T1 sequence (P37268 whole entry): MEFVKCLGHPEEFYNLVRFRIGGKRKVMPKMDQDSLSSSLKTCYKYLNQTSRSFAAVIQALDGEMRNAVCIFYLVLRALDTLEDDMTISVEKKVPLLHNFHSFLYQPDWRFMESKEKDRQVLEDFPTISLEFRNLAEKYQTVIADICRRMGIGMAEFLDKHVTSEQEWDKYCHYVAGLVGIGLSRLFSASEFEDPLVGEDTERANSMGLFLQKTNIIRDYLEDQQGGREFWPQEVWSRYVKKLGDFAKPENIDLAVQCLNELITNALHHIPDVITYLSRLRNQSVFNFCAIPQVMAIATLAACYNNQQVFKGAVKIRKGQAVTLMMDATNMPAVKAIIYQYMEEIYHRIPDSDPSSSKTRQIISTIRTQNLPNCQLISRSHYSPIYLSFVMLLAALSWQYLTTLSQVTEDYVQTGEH
How it was run: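 Human SQS in extracts of E. coli BL21(DE3 pLysS) carrying pHSS16, assayed under the same conditions as the L. major enzyme. Buffer: phosphate pH 7.4, MgCl2, CHAPS, Tween 80, DTT, BSA, and NADPH with a regenerating system. Substrate 0.5 μM radiolabelled farnesyl pyrophosphate. Squalene band radioactivity counted by scintillation.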

[2] = biological target: T2, Farnesyltransferase, putative (Leishmania major, UniProt Q4Q5W4); assay: Inhibition of Leishmania major recombinant squalene synthase expressed in Escherichia coli by liquid scintillation counter
T2 sequence (Q4Q5W4 whole entry): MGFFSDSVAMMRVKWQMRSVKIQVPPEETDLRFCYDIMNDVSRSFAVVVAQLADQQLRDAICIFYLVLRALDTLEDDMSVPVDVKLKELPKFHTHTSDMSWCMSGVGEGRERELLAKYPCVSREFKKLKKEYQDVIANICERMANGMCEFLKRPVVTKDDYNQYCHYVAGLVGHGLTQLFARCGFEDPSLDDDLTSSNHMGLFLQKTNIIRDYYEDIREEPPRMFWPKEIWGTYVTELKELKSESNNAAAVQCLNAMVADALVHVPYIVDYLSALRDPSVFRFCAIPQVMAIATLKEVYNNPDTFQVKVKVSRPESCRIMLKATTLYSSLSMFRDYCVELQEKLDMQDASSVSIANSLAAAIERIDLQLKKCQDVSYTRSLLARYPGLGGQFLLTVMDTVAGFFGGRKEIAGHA
How it was run: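 Soluble E. coli extract expressing L. major SQS truncated by 16 N-terminal and 40 C-terminal residues. Buffer: 50 mM phosphate pH 7.4, 20 mM MgCl2, 5 mM CHAPS, 1% Tween 80, 10 mM DTT, BSA, 0.25 mM NADPH, and a glucose-6-phosphate/G6PDH regenerating system. Substrate 0.5 μM radiolabelled farnesyl pyrophosphate. Squalene band counted by scintillation. IC50 from hyperbolic plot of five concentrations in duplicate, usually run twice.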

[3] = system: Leishmania amazonensis; assay: Antileishmanial activity against Leishmania mexicana amazonensis promastigotes by trypan blue exclusion method; format: functional, organism-based
How it was run: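 L. mexicana amazonensis promastigotes cultured in liver infusion-tryptose medium with lactalbumin and 10% FCS at 26°C, unagitated. Cultures started at 2 × 10⁶ cells/ml and drug added at 0.5–1 × 10⁷ cells/ml. Density counted by electronic particle counter and hemocytometer. Viability by trypan blue exclusion. Triplicate growth experiments.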

[4] = system: Leishmania amazonensis; assay: Inhibition of sterol biosynthesis in Leishmania mexicana amazonensis promastigotes assessed as reduction in endogenous cholesta-5,7,24-trien-3beta-ol level at 3 uM after 96 hrs by gas-liquid chromatography; format: functional; parameters: scale not given: the % may be the effect or the level left
How it was run: (§1)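 L. mexicana promastigotes exposed to compound for 96 h. Total lipids extracted and neutral sterols separated from polar lipids by silicic acid column chromatography. Sterols analysed by TLC and by quantitative capillary gas-liquid chromatography with mass spectrometry. Composition expressed as mass % of free sterols, compared with untreated control.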

[5] = system: Leishmania amazonensis; assay: Inhibition of sterol biosynthesis in Leishmania mexicana amazonensis promastigotes assessed as reduction in exogenous cholesterol level at 3 uM after 96 hrs by gas-liquid chromatography; format: functional; parameters: scale not given: the % may be the effect or the level left; how it was run: as §1
[6] = system: Leishmania amazonensis; assay: Inhibition of sterol biosynthesis in Leishmania mexicana amazonensis promastigotes assessed as reduction in endogenous 5-dehydro episterol level at 3 uM after 96 hrs by gas-liquid chromatography; format: functional; parameters: scale not given: the % may be the effect or the level left; how it was run: as §1
[7] = system: Leishmania amazonensis; assay: Inhibition of sterol biosynthesis in Leishmania mexicana amazonensis promastigotes assessed as reduction in endogenous episterol level at 3 uM after 96 hrs by gas-liquid chromatography; format: functional; parameters: scale not given: the % may be the effect or the level left; how it was run: as §1
[8] = system: Leishmania donovani; assay: Antileishmanial activity against Leishmania donovani MHOM/ET/67/L82 axenic amastigotes after 72 hrs by resazurin assay; format: functional, organism-based; conditions: MHOM/ET/67/L82, 72 h
How it was run: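 L. donovani MHOM/ET/67/L82 amastigotes grown axenically at 37°C in synthetic minimal medium at pH 5.4 with 10% heat-inactivated FBS under 5% CO2. 1 × 10⁵ amastigotes per well with seven threefold dilutions, 30 to 0.041 μg/ml. After 72 h, resazurin added for 2–4 h more. Fluorescence read at ex 536/em 588 nm. IC50 taken from sigmoidal curve. Run in duplicate, with an independent repeat for actives.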

[9] = system: L6; assay: Cytotoxicity against rat L6 cells after 72 hrs by resazurin assay; format: cell-based; conditions: L6, 72 h
How it was run: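 L-6 cells seeded at 4 × 10⁴ cells/ml in RPMI 1640 with 10% FBS and 2 mM L-glutamine. After 24 h, medium replaced with serial drug dilution and incubated for 72 h at 37°C in 5% CO2. Resazurin added for 2–4 h, fluorescence read at ex 536/em 588 nm. IC50 from sigmoidal curve. Duplicate, with an independent repeat for actives.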

[10] = system: Trypanosoma cruzi; assay: Antitrypanosomal activity against trypomastigotes of Trypanosoma cruzi Tulahuen C2C4 containing lacZ gene in rat L6 cells after 4 days by chlorophenol red-beta-D-galactopyranoside/Nonidet assay; format: functional, organism-based; conditions: Tulahuen C2C4, L6, 96 h
How it was run: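 L-6 rat myoblasts seeded at 2,000 cells/well in RPMI 1640 with 10% FBS and 2 mM L-glutamine. After 24 h, 5,000 T. cruzi Tulahuen C2C4 lacZ trypomastigotes added with serial drug dilution. Incubated at 37°C in 5% CO2 for 4 days. CPRG/Nonidet substrate added and colour read at 540 nm after 2–4 h. IC50 from sigmoidal curve. Duplicate determinations.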

[11] = system: Trypanosoma brucei rhodesiense; assay: Trypanocidal activity against Trypanosoma brucei rhodesiense STIB 900 bloodstream form after 72 hrs by resazurin assay; format: functional, organism-based; conditions: STIB 900, 72 h
How it was run: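 T. b. rhodesiense STIB 900 bloodstream forms in MEM with 2-mercaptoethanol and 15% heat-inactivated horse serum, with serial drug dilutions. Incubated 72 h at 37°C in 5% CO2. Resazurin added for 2–4 h more, fluorescence read at ex 536/em 588 nm. IC50 from sigmoidal curve. Duplicate, with an independent repeat for actives.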

[12] = system: Plasmodium falciparum; assay: Antiplasmodial activity after 48 hrs against chloroquine and pyrimethamine-resistant Plasmodium falciparum K1 in human erythrocytes by [3H]hypoxanthine uptake; format: functional, organism-based
How it was run: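 P. falciparum K1 in human red cells in RPMI 1640 with 5% Albumax, exposed to serial drug dilutions. Incubated 48 h at 37°C under reduced oxygen, then 0.5 μCi [³H]hypoxanthine per well for 24 h more. Cells harvested onto glass-fibre filters and counted by scintillation. Result expressed as % of untreated control, with IC50 from sigmoidal curve. Duplicate, plus an independent repeat for actives.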

[13] = system: Leishmania amazonensis; assay: Inhibition of sterol biosynthesis in Leishmania mexicana amazonensis promastigotes assessed as reduction in endogenous cholesta-7,24-dien-3beta-ol level at 3 uM after 96 hrs by gas-liquid chromatography; format: functional; parameters: scale not given: the % may be the effect or the level left; how it was run: as §1
[14] = system: Leishmania amazonensis; assay: Inhibition of sterol biosynthesis in Leishmania mexicana amazonensis promastigotes assessed as reduction in endogenous cholesta-5,7,24-trien-3beta-ol level at 10 uM after 96 hrs by gas-liquid chromatography; format: functional; parameters: scale not given: the % may be the effect or the level left; how it was run: as §1
[15] = system: Leishmania amazonensis; assay: Inhibition of sterol biosynthesis in Leishmania mexicana amazonensis promastigotes assessed as reduction in endogenous cholesta-7,24-dien-3beta-ol level at 10 uM after 96 hrs by gas-liquid chromatography; format: functional; parameters: scale not given: the % may be the effect or the level left; how it was run: as §1
[16] = system: Leishmania amazonensis; assay: Inhibition of sterol biosynthesis in Leishmania mexicana amazonensis promastigotes assessed as reduction in exogenous cholesterol level at 10 uM after 96 hrs by gas-liquid chromatography; format: functional; parameters: scale not given: the % may be the effect or the level left; how it was run: as §1
[17] = system: Leishmania amazonensis; assay: Inhibition of sterol biosynthesis in Leishmania mexicana amazonensis promastigotes assessed as reduction in endogenous 5-dehydro episterol level at 10 uM after 96 hrs by gas-liquid chromatography; format: functional; parameters: scale not given: the % may be the effect or the level left; how it was run: as §1
[18] = system: Leishmania amazonensis; assay: Inhibition of sterol biosynthesis in Leishmania mexicana amazonensis promastigotes assessed as reduction in endogenous episterol level at 10 uM after 96 hrs by gas-liquid chromatography; format: functional; parameters: scale not given: the % may be the effect or the level left; how it was run: as §1

Row | Structure (SMILES) | IC50 [1] | IC50 [2] [µM] | MIC [3] [µM] | Activity [4] [%] | Activity [5] [%] | Activity [6] [%] | Activity [7] [%] | IC50 [8] [µM] | IC50 [9] [µM] | IC50 [10] [µM] | IC50 [11] [µM] | IC50 [12] [µM] | Activity [13] [%] | Activity [14] [%] | Activity [15] [%] | Activity [16] [%] | Activity [17] [%] | Activity [18] [%]
1 | c1ccc2cc(CC3CN4CCC3CC4)ccc2c1 (stereo not given) | Not Active | > 1 | 3 (≈ 0.754 µg/mL) | 11.2 | 26.4 | 49.6 | 9.3 | > 119 | 98.2 | 25.4 | 2.5 | 1.8 | 3.5 |  |  |  |  | 
2 | c1ccc(CC2CN3CCC2CC3)cc1 (stereo not given) | Not Active | > 1 | > 10 |  |  |  |  | > 149 | > 447 | 130 | 60.6 | 5.4 |  | 23.2 | 2.9 | 14.9 | 2.8 | 51.3
3 | C(=C1CN2CCC1CC2)c1ccc(C2OCCO2)cc1 | Not Active | > 1 | > 10 |  |  |  |  | 38.6 | 212 | > 111 | 12.5 | 14.2 |  | 12.7 | 6.7 | 14.1 | 54.9 | 11.7
4 | OC[C@@H]1CC2CCN1C[C@@H]2C#Cc1ccc(OCc2ccccc2)cc1 (stereo not given in full) |  | > 1 | 10 (≈ 3.47 µg/mL) |  | 61.4 |  | 22.7 | 7.4 | 16.1 | 3.4 | 1.2 | 0.6 | 15.9 |  |  | >99 |  | 
5 | C(=C1/CN2CCC1CC2)/c1ccc2ccccc2c1 | Not Active | > 1 | 3 (≈ 0.748 µg/mL) |  | 57.8 | 42.2 |  | 88.2 | 25.6 | 2.8 | 0.5 | 0.9 |  |  |  |  |  | 
6 | C(=C1/CN2CCC1CC2)/c1ccccc1 | Not Active | > 1 | > 10 |  |  |  |  | > 151 | 382 | > 151 | 16 | 0.8 |  | 3.7 | 2.8 | 10.6 | 70.7 | 12.2
7 | OC[C@H]1CC2CCN1C[C@@H]2C#Cc1ccc(OCc2ccccc2)cc1 (stereo not given in full) |  | > 1 | 10 (≈ 3.47 µg/mL) | 10.7 | 21.2 | 63.2 | 14.2 | 8 | 16.6 | 3.1 | 1.2 | 1.1 |  |  |  | >99 |  | 
8 | C(=C1/CN2CCC1CC2)/c1ccc(C2OCCO2)cc1 | Not Active | > 1 | > 10 |  |  |  |  | 82.1 | 136 | 46 | 5.5 | 12.3 |  | 18.5 |  | 25.4 | 16.1 | 14.2
9 | O=Cc1ccc(/C=C2\CN3CCC2CC3)cc1 | Not Active | > 1 | > 10 |  |  |  |  | > 132 | > 396 | > 132 | 13.1 | > 22 |  | 14 | 4.6 | 11.2 | 62 | 8.2
